Experimental data as given in PubChem BioAssay.
The source made the active and inactive calls.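 Rule for the calls, unless noted: active = fluorescence slope higher than the sample average by over 3 SD (cut at about -0.22 in these data, passing the limit was not always enough); inactive = the rest.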

What was measured:
[1] = inhibitors of TNFa-induced NFkB p65 translocation, primary screen, imaging, HUVEC, MLSMR starter and 10KST1 sets (AID 438;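 active = inhibition above 20% together with a positive visual image hit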;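 note: compound added about 3h40 before a 20 min TNFalpha stimulation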;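 for inhibition: signal is the nuclear over cytoplasmic p65 intensity ratio per well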); conditions: HUVEC TNFa-induced p65 nuclear translocation; cell count: measured here: nuclei count (cytotoxicity indicator), at 2.08 µM; inhibition: at 2 µM, stronger effect = higher value, 0% TNFa-plus-vehicle, 100% no-TNFa wells
[2] = inhibitors of E-selectin induction by TNFa, primary screen, imaging, HUVEC, immunofluorescence, MLSMR starter and 10KST1 sets (AID 487;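 active = visually confirmed hit in the image check and inhibition above 20%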;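 for inhibition: signal is fraction of cell area covered by stained E-selectin grains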;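 for nuclei count: 100% = median nuclei count of all wells on the same plate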); conditions: HUVEC TNFalpha-induced E-selectin immunofluorescence imaging, at 2 µM; inhibition: stronger effect = higher value; nuclei count: measured here: cell number, toxicity
[3] = DUSP6 inhibitors restoring Erk phosphorylation by chemical complementation, primary imaging in DUSP6-transfected HeLa (AID 609;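 active = compounds giving at least 50% inhibition in the cell-based MKP-3 phosphatase rescue imaging test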;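 for inhibition: phospho-Erk level distribution per well compared with pooled transfected vehicle control wells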); conditions: HeLa MKP-3 transfected, phospho-Erk imaging KS statistic, at 10 µM, cells stimulated with TPA for 15 min
[4] = target: Dual specificity protein phosphatase 6 (Homo sapiens) (UniProt Q16828); experiment: as above; conditions: HeLa MKP-3 transfected, phospho-Erk imaging KS statistic; at 10 µM; stronger effect = higher value; cells stimulated with TPA for 15 min
Chain of Dual specificity protein phosphatase 6 (Homo sapiens) (Q16828 whole entry, looked up): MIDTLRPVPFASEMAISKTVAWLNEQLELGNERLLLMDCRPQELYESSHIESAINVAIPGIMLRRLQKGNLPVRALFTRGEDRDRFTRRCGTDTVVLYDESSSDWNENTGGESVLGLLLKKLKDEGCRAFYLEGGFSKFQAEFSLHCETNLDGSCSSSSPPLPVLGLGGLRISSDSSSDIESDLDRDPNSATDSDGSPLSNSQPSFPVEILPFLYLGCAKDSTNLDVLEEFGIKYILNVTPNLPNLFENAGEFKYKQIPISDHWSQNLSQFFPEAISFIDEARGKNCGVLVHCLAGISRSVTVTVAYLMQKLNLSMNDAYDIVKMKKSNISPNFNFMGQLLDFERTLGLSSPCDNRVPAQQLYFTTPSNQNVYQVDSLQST

[5] = target: Voltage-gated potassium channel subunit beta-2 (Rattus norvegicus) (UniProt P62483); experiment: KvBeta enzyme negative modulators, primary screen, biochemical, NADPH fluorescence (AID 622); conditions: recombinant KvBeta, 4-cyanobenzaldehyde reduction, at 10 µM, stronger effect = higher value;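 note: slope of raw intensity against log time taken from 70 to 1610 s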
Chain of Voltage-gated potassium channel subunit beta-2 (Rattus norvegicus) (P62483 whole entry, looked up): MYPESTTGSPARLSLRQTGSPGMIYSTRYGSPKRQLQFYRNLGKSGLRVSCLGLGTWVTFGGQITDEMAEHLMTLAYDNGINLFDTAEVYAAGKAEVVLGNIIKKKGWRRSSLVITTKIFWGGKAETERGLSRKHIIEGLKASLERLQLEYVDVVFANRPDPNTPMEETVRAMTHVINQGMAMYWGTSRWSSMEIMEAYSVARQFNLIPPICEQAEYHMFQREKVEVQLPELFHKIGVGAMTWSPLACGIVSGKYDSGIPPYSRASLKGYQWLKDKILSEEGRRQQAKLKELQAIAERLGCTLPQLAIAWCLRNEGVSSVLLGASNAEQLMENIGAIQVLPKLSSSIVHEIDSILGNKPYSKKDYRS

[6] = target: Voltage-gated potassium channel subunit beta-2 (Rattus norvegicus) (UniProt P62483); experiment: KvBeta positive modulators, primary screen, biochemical, NADPH fluorescence (AID 623;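 active = NADPH fluorescence slope more negative than the mean of all samples by about 3 SD, 99.7% confidence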;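 note: fluorescence intensity change per second fitted from 20 to 320 s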); conditions: Recombinant KvBeta, NADPH fluorescence decrease slope, 10 min; at 10 µM; stronger effect = lower value
[7] = target: Muscarinic acetylcholine receptor M4 (Homo sapiens) (UniProt P08173); experiment: compounds altering M4/GIRK thallium flux, either direction, primary screen, M4 allosteric agonist project, cell-based, HEK293 M4/GIRK, BTC-AM (AID 625;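 active = fluorescence slope after compound addition differing from the mean of all tested samples at 99.7% confidence, mostly higher but some lower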;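 note: thallium influx through GIRK channels coupled to M4 in HEK293 cells with BTC-AM dye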); conditions: at 10 µM, actives lie on both sides
Chain of Muscarinic acetylcholine receptor M4 (Homo sapiens) (P08173 whole entry, looked up): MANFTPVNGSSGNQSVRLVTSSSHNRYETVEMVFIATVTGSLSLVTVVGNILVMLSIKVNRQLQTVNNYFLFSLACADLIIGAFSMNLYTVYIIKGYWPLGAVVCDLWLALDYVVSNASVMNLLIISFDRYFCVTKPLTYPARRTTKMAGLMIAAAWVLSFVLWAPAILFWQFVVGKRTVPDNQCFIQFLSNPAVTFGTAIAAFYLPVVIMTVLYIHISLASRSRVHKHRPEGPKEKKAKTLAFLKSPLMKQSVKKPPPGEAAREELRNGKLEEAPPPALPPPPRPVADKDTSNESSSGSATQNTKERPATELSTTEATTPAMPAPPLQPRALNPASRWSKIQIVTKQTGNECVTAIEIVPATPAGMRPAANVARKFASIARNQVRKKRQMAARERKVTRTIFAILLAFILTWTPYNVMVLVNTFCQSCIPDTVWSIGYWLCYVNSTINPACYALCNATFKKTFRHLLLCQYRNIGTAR
Method in brief: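 System: HEK293 cells with M4 receptor and GIRK channels | Incubation: Cells overnight at 37 °C, BTC-AM loading 1 h, reads 2 min total | Technique: Kinetic BTC-AM fluorescence sampled at 1 Hz, 10 s pre-addition baseline | Measure: Post-addition slope, 15–24 s, of baseline-normalized fluorescence | Control set: Carbachol positive, DMSO negative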

[8] = inhibitors of larval lipid processing in zebrafish, primary screen, whole organism, PED6 fluorescence, gall bladder and intestine (AID 686;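 active = a full or partial loss of lipid-probe fluorescence in the fish gall bladder, intestine or both, judged by eye; inactive = no fluorescence loss, or compound toxic to the fish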;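 note: larvae 5 to 7 days old with five fish per well; signal comes from phospholipase A2 cleavage of quenched PED6 carried via bile; overnight exposure to compound and PED6 before scoring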); conditions: Zebrafish larvae PED6 lipid processing, fluorescence scoring; screened at 20 µM (by protocol)
Method in brief: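 Test system – live zebrafish larvae aged 5-7 days, whole organism · Buffer or medium – E3 fish medium · Reagent – quenched phospholipase substrate PED6, 100 nM final, ingested by larvae · Doses – 20 µM single dose · Incubation – overnight compound and PED6 incubation · Technique – visual fluorescence microscopy scoring of gall bladder, gut · Read-out basis – visual per-well fluorescence inhibition score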

[9] = inhibitors of Chlamydomonas gravitaxis, primary screen, whole organism, Chlamydomonas reinhardtii, WT vs cilia-less mutant, absorbance, 96-well (AID 463189;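 active = inhibition at or above 50% relative to wild type and mutant plate controls; inactive = inhibition below 50%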;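 note: 0% = wild type cc124 cells in DMSO and 100% = ciliumless bld1 mutant cells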); conditions: OD600 absorbance, 2 days, at 10 µM, stronger effect = higher value
[10] = measured here: cell density z-score
[11] = measured here: nuclear c-Myc green intensity z-score
[12] = measured here: nuclear pErk red intensity z-score, stronger effect = higher value

Row | Structure (SMILES) | cell count [1] | inhibition [1] | inhibition [2] | nuclei count [2] [%] | z-score [3, 10] | z-score [3, 11] | z-score [3, 12] | inhibition [4] | fluorescence slope [5] | NADPH fluorescence slope [6] | fluorescence slope [7] | outcome [8] | inhibition [9]
1 | CCOC(=O)c1[nH]c2ccccc2c1NC(=O)CN(C)C | 656 | 2.2% (inactive) | -136% (inactive) | 180 | 0.955 | 0.5 | -0.213 | 7.93% (inactive) | -0.476 (inactive) | -4.7e-05 (inactive) | 0.00584 (inactive) | inactive | -6.18% (inactive)
2 | CCC(CC)n1[nH]c(=O)cc1N | 392 | -15.4% (inactive) | -166% (inactive) | 144 | 2 | -1.52 | -0.418 | 7.73% (inactive) | -0.46 (inactive) | -9.4e-05 (inactive) | 0.0051 (inactive) | inactive | 7.67% (inactive)
3 | N#CCSc1nc2c(c(=O)n1Cc1ccco1)C1(CCCC1)Cc1ccccc1-2 | 500 | -2.6% (inactive) | -97.3% (inactive) | 150 | 0.3 | 0.666 | -0.907 | 13.9% (inactive) | -0.397 (inactive) | -2.2e-05 (inactive) | 0.00897 (inactive) | active; weak signal in gallbladder and intestine | -7.4% (inactive)
4 | CCCC(CCC(=O)Nc1ccc(C(=O)OCC)cc1)C(=O)O (stereo not drawn) | 368 | -0.1% (inactive) | -147% (inactive) | 152 | -0.648 | 0.519 | -0.661 | 20.2% (inactive) | -0.484 (inactive) | -4.5e-05 (inactive) | 0.0051 (inactive) | inactive | -0.026% (inactive)
5 | CC(NC(=O)NCCCn1ccnc1)(C(F)(F)F)C(F)(F)F | 679 | 2.1% (inactive) | -67.3% (inactive) | 166 | -0.846 | -0.74 | 0.188 | -13.3% (inactive) | -0.438 (inactive) | -5.8e-05 (inactive) | 0.005 (inactive) | inactive | 0.921% (inactive)
6 | CCCCCOC(=O)Cc1c(C)nc(-c2ccccc2)[nH]c1=O | 373 | -0.5% (inactive) | -157% (inactive) | 157 | 1.82 | -0.595 | -0.463 | 30.7% (inactive) | -0.474 (inactive) | -7.9e-05 (inactive) | 0.00469 (inactive) | inactive | 32% (inactive)
7 | CCN(CC)C(=O)CSc1nc2ccccc2c(=O)n1CC1CCCCC1 | 355 | -2.2% (inactive) | 4% (inactive) | 108 | -1.94 | 0.923 | -0.374 | 1.42% (inactive) | -0.484 (inactive) | 5.7e-06 (inactive) | 0.00498 (inactive) | inactive | 7.22% (inactive)
8 | COc1ccc(N2C(=O)CC(N(Cc3ccc(S(N)(=O)=O)cc3)C(C)=O)C2=O)cc1 (stereo not drawn) | 550 | 4.1% (inactive) | 19.1% (inactive) | 126 | 0.546 | -0.739 | 0.891 | 20.2% (inactive) | -0.481 (inactive) | -3.2e-05 (inactive) | 0.00578 (inactive) | inactive | 9.88% (inactive)
9 | COc1ccc(C2NC(=O)NC(O)(C(F)(F)F)C2C(=O)c2ccc(F)cc2)cc1 (stereo not drawn) | 632 | 6.6% (inactive) | -68.3% (inactive) | 159 | -1.22 | 1.16 | 0.887 | -0.674% (inactive) | -0.479 (inactive) | -5.2e-05 (inactive) | 0.00666 (inactive) | inactive | -6.15% (inactive)
10 | CCCN(CCC)c1nc2ccccc2nc1C(C#N)C(=O)OC(C)COC (stereo not drawn) | 586 | -26.5% (inactive) | 1.8% (inactive) | 174 | 0.238 | 0.588 | 0.413 | -12.6% (inactive) | -0.408 (inactive) | -7.9e-05 (inactive) | 0.00444 (inactive) | inactive | 26.1% (inactive)
11 | CCc1nc(N2CCOCC2)c(C#N)c2c1CCCC2 | 397 | -6.2% (inactive) | -105% (inactive) | 121 | 0.0216 | 0.691 | -0.389 | 9.42% (inactive) | -0.482 (inactive) | -6.5e-05 (inactive) | 0.00431 (inactive) | inactive | 29.5% (inactive)
12 | O=C(c1coc(=O)c(Br)c1)N1CCOCC1 | 718 | 2.4% (inactive) | -137% (inactive) | 181 | -0.0624 | 0.26 | 0.186 | -4.7% (inactive) | -0.429 (inactive) | 3.1e-07 (inactive) | 0.00447 (inactive) | inactive | 14.2% (inactive)
13 | COc1ccc2c(c1OC)C(=O)N1c3ccccc3C(=O)N(c3ccccc3F)C21 (stereo not drawn) | 708 | -7.9% (inactive) | -37.7% (inactive) | 134 | 0.797 | -1.74 | -0.312 | 5.35% (inactive) | -0.444 (inactive) | -5.7e-05 (inactive) | 0.00636 (inactive) | inactive | 3.94% (inactive)
14 | CCCCCOC(=O)C(C)c1c(C)[nH]c(=S)[nH]c1=O (stereo not drawn) | 628 | -1.4% (inactive) | -25.9% (inactive) | 158 | -0.614 | -0.028 | 2.51 | 1.04% (inactive) | -0.47 (inactive) | -8.1e-05 (inactive) | 0.00582 (inactive) | inactive | -3.91% (inactive)
15 | COc1ccc(C2CC(c3ccccc3)Nc3nc(N)nn32)cc1 (stereo not drawn) | 377 | 4.8% (inactive) | -29.3% (inactive) | 110 | -1.01 | -0.362 | -0.446 | 1.48% (inactive) | -0.495 (inactive) | -1.6e-05 (inactive) | 0.00558 (inactive) | inactive | -15% (inactive)
16 | CCCc1nnc(NC(=O)Nc2ccccc2OC)s1 | 618 | -9.4% (inactive) | 14.1% (inactive) | 100 | 1.95 | 0.159 | -0.528 | 42.6% (inactive) | -0.515 (inactive) | -4.1e-05 (inactive) | 0.0109 (inactive) | inactive | -5.69% (inactive)
17 | O=C(O)CCCC(=O)N1CCN(C(c2ccccc2)c2ccccc2)CC1 | 593 | 2% (inactive) | 16.4% (inactive) | 93.4 | 0.508 | 0.369 | -2.19 | -9.53% (inactive) | -0.501 (inactive) | -2.2e-05 (inactive) | 0.00548 (inactive) | inactive | -16% (inactive)
18 | Cc1ccc(Oc2nc3c(c(=O)n(Cc4ccccc4F)c(=O)n3C)n2C)cc1 | 749 | 2.1% (inactive) | -74.9% (inactive) | 156 | 0.256 | -1.95 | -0.363 | 19.8% (inactive) | -0.508 (inactive) | -3.8e-05 (inactive) | 0.00827 (inactive) | inactive | 11.6% (inactive)
19 | COc1ccc(CN(C)CCc2ccccn2)c(OC)c1OC | 494 | -4.5% (inactive) | -90.8% (inactive) | 151 | -1.25 | -0.772 | 0.512 | -3.95% (inactive) | -0.419 (inactive) | -3.4e-05 (inactive) | 0.00521 (inactive) | inactive | 18.3% (inactive)
20 | CN1Cc2c(N3CCOCC3)nc(SCc3ccccc3)c(C#N)c2CC1(C)C | 524 | -3.1% (inactive) | -101% (inactive) | 134 | -1.78 | -0.223 | -1.03 | -0.584% (inactive) | -0.496 (inactive) | -7.5e-06 (inactive) | 0.00495 (inactive) | inactive | 17.9% (inactive)
21 | COC(=O)c1ccc(C2/C(=C(\O)c3ccc(OC)c(C)c3)C(=O)C(=O)N2c2cc(C)on2)cc1 (stereo not drawn) | 664 | -16.1% (inactive) | -48.1% (inactive) | 165 | -1.19 | 0.297 | 0.0353 | -1.12% (inactive) | -0.444 (inactive) | -3.1e-05 (inactive) | 0.00525 (inactive) | inactive | 16.4% (inactive)
